# Assay results of several laboratories.
# Protocols differ between the studies behind these lines.
# Read-out: cell growth or viability
SMILES,cell line,assay,conditions,quantity,result
COc1ccc(NC(=O)c2ccc(-n3cc(CNc4nc(OC)nc(OC)n4)nn3)cc2)cc1,Caco-2,MTT,72 h,IC50,435 nM
C=CC(=O)NC1CCN(c2ncc3ncnc(Nc4ccc(Oc5ccc6c(c5)ncn6C)c(C)c4)c3n2)CC1,LoVo,,,EC50,11.8 nM
C[C@@H]1CC[C@@H]([C@](C)(O)CNCc2ccccc2)[C@H](OCc2ccccc2)C1,A2780,MTT,"10 µM, 72 h",inhibition,91.6%
O=C(c1ccc(Oc2ccc(Br)cc2)c([N+](=O)[O-])c1)C(Cl)Cl,NCI-H1650,MTT,2.5 µM,inhibition,96.1%
C=C(F)C(=O)N1CCN(c2nc(OC[C@@H]3CCCN3C)nc3c2CCN(c2cccc4cccc(Cl)c24)C3)C[C@@H]1CC#N,HCC44,ATP luminescence,,IC50,> 10000 nM
C=CC(=O)c1cccnc1Nc1cccc(C(F)(F)F)c1,NCI-H28,CCK-8,72 h,GI50,5110 nM
O=C(c1ccc(Oc2ccc3cc(Br)ccc3c2Cl)c([N+](=O)[O-])c1)C(Cl)Cl,NCI-H1650,MTT,2.5 µM,inhibition,97%
COc1ccccc1CNC[C@@](C)(O)[C@@H]1CC[C@@H](C)C[C@H]1OCc1ccccc1,A2780,MTT,"10 µM, 72 h",inhibition,58.5%
O=C(c1ccc(Oc2ccc(OCc3ccccc3)cc2)c([N+](=O)[O-])c1)C(Cl)Cl,NCI-H1650,MTT,2.5 µM,inhibition,96.9%
COc1nc(NCc2cn(-c3ccc(C(=O)Nc4ccccc4)cc3)nn2)nc(OC)n1,Caco-2,MTT,72 h,IC50,208 nM
C=CC(=O)N1CCN(c2nc(=O)n(-c3c(C)ccnc3C(C)C)c3nc(-c4c(O)cccc4F)c(F)cc23)[C@@H](C)C1,NCI-H2122,ATP luminescence,,IC50,90.1 nM
C[C@@H]1CC[C@@H]([C@](O)(CNCc2ccc(F)cc2)COCc2ccc(F)cc2)[C@H](OCc2ccc(F)cc2)C1,A2780,MTT,"30 µM, 72 h",inhibition,95.3%
N#Cc1ccc(Oc2ccc(C(=O)C(Cl)Cl)cc2[N+](=O)[O-])cc1,NCI-H1650,MTT,2.5 µM,inhibition,87.6%
C[C@@H]1CC[C@@H]([C@](O)(CNCc2cccc3ccccc23)COCc2ccccc2)[C@H](OCc2ccccc2)C1,A2780,MTT,"10 µM, 72 h",inhibition,90.7%
CC(=O)c1ccc(Oc2ccc(C(=O)C(Cl)Cl)cc2[N+](=O)[O-])cc1,NCI-H1650,MTT,2.5 µM,inhibition,96.4%
O=C(O)c1cccnc1Nc1cccc(C(F)(F)F)c1,NCI-H28,CCK-8,72 h,GI50,> 40000 nM
O=C(NO)c1ccc(CNc2nc3cccc(-c4ccc5c(c4)OCO5)n3n2)cc1,HT-29,SRB,,GI50,510 nM
CC(=O)OCCCOc1ccc(C(=O)C(Cl)Cl)cc1[N+](=O)[O-],NCI-H1650,MTT,2.5 µM,inhibition,39.6%
C=C(COCc1ccc(OC)cc1)[C@@H]1CC[C@@H](C)C[C@H]1OCc1ccc(OC)cc1,A2780,MTT,"30 µM, 72 h",inhibition,27.4%
COc1cccc2c1C(=O)c1c(O)c3c(c(O)c1C2=O)C[C@@](O)(C(=O)CO)C[C@@H]3O[C@H]1C[C@H](N)[C@H](O)[C@H](C)O1,Caco-2,MTT,"6.25 µg/mL, 48 h, serum-free",viability,62.1%
O=C1c2ccccc2C(=O)c2c(Oc3ccc(C(=O)C(Cl)Cl)cc3[N+](=O)[O-])cccc21,NCI-H1650,MTT,2.5 µM,inhibition,28.7%
C[C@@H]1CC[C@@H]([C@@](O)(CNCc2ccccc2)COCc2ccc(F)cc2)[C@H](OCc2ccc(F)cc2)C1,A2780,MTT,"30 µM, 72 h",inhibition,98.5%
COc1nc(NCc2cn(-c3ccc(NC(=O)c4ccc(C(F)(F)F)cc4)cc3)nn2)nc(OC)n1,Caco-2,MTT,72 h,IC50,566 nM
COc1ccc(COC[C@@](O)(CNCc2ccccc2)[C@@H]2CC[C@@H](C)C[C@H]2OCc2ccc(OC)cc2)cc1,A2780,MTT,"10 µM, 72 h",inhibition,98%
COc1ccc(C(=O)Nc2ccc(-n3cc(CNc4nc(OC)nc(OC)n4)nn3)cc2)cc1,Caco-2,MTT,72 h,IC50,722 nM
C[C@@H]1CC[C@@H]([C@](O)(CNCc2ccccc2)COCc2ccccc2)[C@H](OCc2ccccc2)C1,A2780,MTT,"30 µM, 72 h",inhibition,91.1%
O=C(c1ccc(Oc2ccc3oc(=O)ccc3c2)c([N+](=O)[O-])c1)C(Cl)Cl,NCI-H1650,MTT,2.5 µM,inhibition,96.8%
